Source: PubChem BioAssay (several laboratories)
Shown are actives, neighbours in structure and some others; about 4.3% of the full set was active somewhere.
B2AR ag = beta2AR agonists driving receptor internalization, primary screen, cell-based, FAP fluorogen, flow cytometry | Beta-2 adrenergic receptor (Homo sapiens), P07550 | Am2.2-beta2AR cells | response, % (no concentration beside the values) | actives 0.43% (n = 340,000);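 active = response above a set limit, near 3 SD of response in nonfluorescent compounds, cut at about 42% in these data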
Target sequence (P07550 whole entry, looked up): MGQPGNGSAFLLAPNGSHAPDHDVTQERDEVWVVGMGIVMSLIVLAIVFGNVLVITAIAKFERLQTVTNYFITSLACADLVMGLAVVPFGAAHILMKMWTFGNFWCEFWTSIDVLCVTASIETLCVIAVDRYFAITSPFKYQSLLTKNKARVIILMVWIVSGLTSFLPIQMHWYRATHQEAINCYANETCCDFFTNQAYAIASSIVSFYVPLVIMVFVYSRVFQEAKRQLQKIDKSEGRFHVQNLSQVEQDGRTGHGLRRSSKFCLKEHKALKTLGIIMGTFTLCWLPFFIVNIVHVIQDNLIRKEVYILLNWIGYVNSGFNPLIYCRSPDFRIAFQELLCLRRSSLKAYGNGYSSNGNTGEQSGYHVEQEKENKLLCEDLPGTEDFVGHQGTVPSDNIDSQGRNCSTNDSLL
TAAR1 ag = human TAAR1 agonists, primary screen, Fluo-8 calcium fluorescence, CHO RD-HGA16 cells; actives 0.99% (n = 360,000); activation, % at 3 µM; vehicle wells 0%, saturating PEA agonist 100%; Trace amine-associated receptor 1 (Homo sapiens), Q96RJ0; AID 624467, 2012;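 active = activation above the mean activation of all test compounds in the run plus 3 SD, cut at about 38% in these data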
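Assay system: CHO-derived RD-HGA16 cells with stable Gα16 and human TAAR1; timing: 17-24 h seeding, 75 min 37 °C dye, 30 min RT; read-out: % activation from peak over basal fluorescence ratio, DMSO-to-PEA scaled; measured by: kinetic Fluo-8 calcium fluorescence; benchmarks: low control DMSO, high control PEA (EC100); doses: 3 µM single concentration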
MC4R antagonist = MC4R antagonists of cAMP signaling, primary screen, cell-based, TR-FRET, antagonist arm of biased-ligand search; Melanocortin receptor 4 (Homo sapiens), P32245; MC4R-expressing cells, MTII-stimulated cAMP, LANCE TR-FRET; inhibition, % at 6.5 µM; actives 0.48% (n = 360,000);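 active = inhibition above its plate's cutoff, the mean of tested wells on that plate plus 3 SD, cut at about 29% in these data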;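 note: 0% = Melanotan II alone and 100% = Melanotan II plus saturating MCL0020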
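Material: U2OS-MC4R stable cell line | Reagent: Melanotan II challenge after compound preincubation | Doses: One concentration, 6.5 µM nominal | Incubation: 30-min compound preincubation, 1-h Melanotan II challenge, 1-h detection, room temperature | Signal: TR-FRET cAMP assay | Replicates: One well per compound, no replicates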
m5-HT2A agonist = mouse Htr2a agonists via beta-arrestin recruitment, primary screen, cell-based, luminescence; 5-hydroxytryptamine receptor 2A (Mus musculus), P35363; actives 0.66% (n = 360,000); CHO-K1 mHTR2A beta-arrestin complementation; percent of 30 µM serotonin response; activation, % at 7.6 µM;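 active = activation above a run cutoff, the mean activation of all tested compounds plus 3 SD, cut at about 14% in these data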;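 note: 0% = plate median of compound wells and 100% = 30 µM serotonin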
MC4R ag barr = MC4R agonists recruiting beta-arrestin, primary screen, cell-based, luminescence, agonist arm of biased-ligand search; actives 0.98% (n = 360,000); activation, % at 8.9 µM; U2OS MC4R beta-arrestin complementation; percent of melanotan II response, DMSO zero; AID 540308, 2011;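 active = activation above a per-plate cutoff, the mean activation of sample wells on that plate plus 3 SD, cut at about 8% in these data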
TAAR1 antag = human TAAR1 antagonists, primary screen, Fluo-8 calcium fluorescence, CHO RD-HGA16 cells | inhibition, % at 3 µM | Trace amine-associated receptor 1 (Homo sapiens), Q96RJ0 | antagonist | actives 1.5% (n = 360,000) | AID 624466, 2012;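 active = inhibition above a per-plate cutoff, the mean inhibition of test compounds on that plate plus 3 SD, cut at about 49% in these data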;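 note: 0% = DMSO plus EC80 beta-PEA response and 100% = DMSO alone without agonist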
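Material: CHO RD-HGA16 cells bearing hTAAR1; compound dosing: one-point dosing, 3 µM nominal final; schedule: dye loading 75 min at 37 °C, then 30 min room temperature; measured by: calcium fluorescence with Fluo-8; control set: vehicle and agonist controls; replication: n of 1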
MC4R barr conf = MC4R beta-arrestin agonists, retest, confirmation, cell-based, luminescence, U2OS; actives 31% (n = 2,400); activation, % at 8.9 µM; shares compounds with MC4R ag barr; U2OS MC4R beta-arrestin recruitment; scaled DMSO 0%, Melanotan II 100%;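 active = mean activation across replicates above the hit cutoff set in the earlier primary screen, cut at about 8% in these data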
MOR-DOR barr ag = agonists of MOR-DOR heterodimerization, counter-screen for MC4R biased agonist project, cell-based, luminescence; AID 602194, 2012; actives 5.8% (n = 2,400); activation, % at 9.2 µM; U2OS PathHunter beta-arrestin, beta-gal luminescence; percent of deltorphin B response, DMSO zero; shares compounds with MC4R ag barr;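 active = mean activation across replicates exceeds the hit threshold derived in the earlier primary screen, cut at about 18% in these data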;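 note: 100% = deltorphin B at 0.9 µM final and 0% = DMSO alone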
* hit, by the source's call; . = no result shown.

SMILES	B2AR ag	TAAR1 ag	MC4R antagonist	m5-HT2A agonist	MC4R ag barr	TAAR1 antag	MC4R barr conf	MOR-DOR barr ag
Cc1ccc(-c2csc(NC(=O)c3cccc([N+](=O)[O-])c3)n2)cc1	21	8	2	3	18*	35	13*	5
CCC(C)(C(=O)NC1CCCCC1)N(C(=O)Cc1cccs1)c1ccccc1 (centres undefined)	3	1	4	4	-1	-8	.	.
O=C(N/N=C/c1cccc(OCc2ccccc2)c1)c1ccc(Br)cc1	5	1	5	-7	17*	38	-2	6
CCN(CC)CCn1c(NC(=O)c2ccc(C(F)(F)F)cc2)nc2ccccc21	-6	-1	-10	-5	-2	-5	.	.
O=C(O)Cn1nc2c3c(cccc3c1=O)-c1ccccc1-2	-9	5	3	4	0	-15	.	.
O=C(NCCNC(=O)Oc1cccc2ccccc12)Oc1cccc2ccccc12	7	2	3	-5	-1	6	.	.
COc1ccc(-c2cnc3c(NC=O)cc(-c4ccoc4)cn23)cc1OC	.	0	-16	4	15*	-12	9.3*	2
COC(=O)c1c(NC(=O)CN2CCN(Cc3ccc4c(c3)OCO4)CC2)sc(C)c1C	20	11	13	-3	9.6*	-14	8	13
O=C1NC(c2ccccc2)=C(c2ccc3ccccc3n2)C(c2ccccc2)N1 (centres undefined)	1	6	20	1	-2	-27	.	.
CCc1ccc(-c2nc(NC(=O)c3ccc(OCC(=O)Nc4ccc(F)cc4)c(OC)c3)sc2C)cc1	-2	0	13	0	11*	6	10*	5
O=C(CSc1nc2ccc(NC(=O)CSc3nnnn3-c3ccccc3)cc2s1)Nc1ccccc1	-8	-1	18	0	14*	4	8	4
COc1ccccc1C(=O)Nc1nc2ccc(S(C)(=O)=O)cc2s1	-10	14	4	9	14*	9	-1	4
COCC(=O)Nc1ccc([N+](=O)[O-])cc1OC	-13	0	12	-2	-3	-12	.	.
CCOC(=O)c1sc(N(Cc2ccccc2)C(=O)COC(=O)c2ccccc2O)nc1C	7	4	-4	0	-1	-21	.	.
COc1cc(/C=C(\C#N)c2nc3ccccc3s2)ccc1OCC(=O)Nc1ccccc1	76*	.	3	3	49*	.	30*	10
COC(CNC(=O)c1ccc2c(c1)ncn2-c1ccc(F)cc1F)OC	-1	7	3	1	-3	6	.	.
Cc1ccc(/C(N)=N/OC(=O)c2ccc3ccccc3c2)cc1	1	2	16	-5	2	-18	.	.
CCOC(=O)c1c(S(=O)(=O)N2c3ccccc3CC2C)c(C)n(C)c1C (centres undefined)	3	-2	9	-7	-1	-6	.	.
NNc1ccc(S(=O)(=O)N2CCCCC2)cn1	-2	1	2	-1	12*	-26	-3	1
